# TRPC4 block: blocks the mouse TRPC4 cation channel | HEK293 TRPC4beta/mu-opioid, DAMGO-evoked Fluo4 calcium flux; stronger effect = lower value | hit rate 0.39% among 300,000 | B-score at 10 µM | Q9QUQ5;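 active means B-score over 3 SD under the library average, no early fluorescence shift, positive overall ratio signal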
#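 Test system – stable TRPC4beta/mu-opioid receptor HEK293 cells · Probe or stimulus – DAMGO, a submaximal dose followed by a maximal one · Dosing – one concentration per compound · Signal – Fluo4 calcium fluorescence by kinetic imaging, 5 s 1 Hz baseline · Evaluation – per-well B score of integrated baseline-normalized Fluo4 ratio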
# TRPC4 act: activators of mouse TRPC4 channel. Q9QUQ5. HEK293 TRPC4beta/mu-opioid, Fluo4 calcium fluorescence; stronger effect = higher value. B-score at 10 µM. hit rate 0.49% among 310,000;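 active means B-score above 5 SD of library B-scores, and initial fluorescence ratio not above library mean plus 5 SD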;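 further: positive B-score marks a calcium rise read as TRPC4 activation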
#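 Assay system – TRPC4beta and mu-opioid receptor HEK293 stable cells · Measured by – Fluo4 fluorescence, kinetic · Schedule – dye loading 45 min room temperature, 110 s kinetic read · Read-out – B-scored integrated calcium fluorescence ratio · Controls – buffer and maximal DAMGO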
# TRPC6 inh: blocks the mouse TRPC6 cation channel | B-score at 10 µM | HEK293-TRPC6, membrane potential dye, ACh-evoked depolarization; stronger effect = lower value | hit rate 1.1% among 310,000;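 active means B-score under library mean minus 3 SD, initial fluorescence not abnormally high, positive integrated signal ratio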;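 further: B-score derived from integrated fluorescence ratio over the kinetic read; more negative B-score means stronger inhibition of depolarization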
# Target sequence (Q61143 whole entry, looked up): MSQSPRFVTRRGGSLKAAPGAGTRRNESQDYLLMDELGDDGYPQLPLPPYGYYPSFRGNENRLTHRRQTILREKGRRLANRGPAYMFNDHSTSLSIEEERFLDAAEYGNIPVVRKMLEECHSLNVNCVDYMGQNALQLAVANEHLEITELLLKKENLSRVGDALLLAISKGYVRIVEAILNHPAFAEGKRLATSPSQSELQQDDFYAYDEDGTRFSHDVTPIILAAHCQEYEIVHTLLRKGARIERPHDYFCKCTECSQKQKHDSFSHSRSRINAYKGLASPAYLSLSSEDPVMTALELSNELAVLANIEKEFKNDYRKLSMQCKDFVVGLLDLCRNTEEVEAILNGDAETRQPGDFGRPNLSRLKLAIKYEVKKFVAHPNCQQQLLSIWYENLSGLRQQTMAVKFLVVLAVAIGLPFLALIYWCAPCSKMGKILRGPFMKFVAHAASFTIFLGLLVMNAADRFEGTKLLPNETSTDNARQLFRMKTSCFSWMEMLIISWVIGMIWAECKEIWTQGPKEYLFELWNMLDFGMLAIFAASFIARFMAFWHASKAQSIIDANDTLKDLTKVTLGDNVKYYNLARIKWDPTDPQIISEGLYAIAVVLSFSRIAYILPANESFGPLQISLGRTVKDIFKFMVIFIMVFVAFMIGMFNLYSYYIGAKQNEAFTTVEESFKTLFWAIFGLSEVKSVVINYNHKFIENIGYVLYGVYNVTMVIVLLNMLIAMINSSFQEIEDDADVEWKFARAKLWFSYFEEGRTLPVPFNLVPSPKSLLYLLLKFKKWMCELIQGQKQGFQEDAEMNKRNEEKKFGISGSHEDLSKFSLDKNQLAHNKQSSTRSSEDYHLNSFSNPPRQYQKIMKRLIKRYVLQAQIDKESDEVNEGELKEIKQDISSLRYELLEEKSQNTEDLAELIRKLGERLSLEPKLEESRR
# TRPC6 activator: activates the mouse TRPC6 cation channel. B-score at 10 µM. hit rate 0.13% among 310,000. HEK293-TRPC6 membrane potential dye fluorescence; stronger effect = higher value;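 active means B-score of the integrated fluorescence ratio above library mean plus 3 SD, and starting fluorescence ratio within library mean plus 5 SD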;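 further: higher score means more depolarization so channel activation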
# TRPC4 PAM: allosterically enhances the mouse TRPC4 cation channel; Q9QUQ5; HEK293 TRPC4beta/mu-opioid, DAMGO EC20, Fluo-4 Ca2+ flux; stronger effect = higher value; B-score at 10 µM; hit rate 0.42% among 310,000;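 active means B-score of calcium response area above 5 SD of library B-scores, with initial fluorescence ratio within 5 SD of library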
# TRPC4 sel inh 2: second check of whether TRPC6 inhibitors also affect mouse TRPC4. shares compounds with TRPC6 inh. HEK293 TRPC4/MOR, membrane potential dye fluorescence; channel activated by saturating DAMGO dose. inhibition, % at 10 µM. hit rate 42% among 920. AID 2776;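 active means compounds whose fluorescence signal differed from control wells by over 3 SD, either direction, in both duplicate plates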
# TRPC4 spec: selectivity of TRPC6 inhibitors: effect on mouse TRPC4; shares compounds with TRPC6 inh; HEK293 TRPC4/mu-opioid, membrane potential fluorescence; activity change, negative = inhibition, % at 10 µM; hit rate 61% among 920; AID 2777;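 active means rise or fall in signal beyond 3 SD of buffer-only wells in both replicate plates, either sign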;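 further: integrated kinetic ratio of fluorescence range over baseline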
# HEK293 MPD ctr 2-1: second counter-screen for TRPC6 inhibitors: parental HEK293 cells; shares compounds with TRPC6 inh; parental HEK293 membrane potential dye fluorescence; maximal acetylcholine challenge after compound addition; AID 2779; signal change vs control, % at 10 µM; hit rate 31% among 920;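 active means membrane potential signal moving either way by over 3 SD of the maximum-effect control, in both duplicate plates, meaning non-specific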
# HEK293 MPD ctr-1: checks TRPC6 inhibitor effects in parental HEK293 cells; hit rate 60% among 920; parental HEK293 membrane potential dye fluorescence; AID 2780; shares compounds with TRPC6 inh; membrane potential signal change, % at 10 µM;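 active means membrane potential signal shifting up or down by more than 3 SD of buffer-only wells, on both duplicate plates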
# HEK293 MPD ctr-2: checks TRPC6 modulator effects in parental HEK293 cells; shares compounds with TRPC6 inh; membrane potential dye fluorescence; membrane potential signal change, % at 10 µM; hit rate 51% among 2,400;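 active means membrane potential signal moves up or down beyond 5 SD from buffer-only wells, on both duplicate plates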
# HEK293 MPD ctr 2-2: second check of TRPC6 modulator effects in parental HEK293 cells. shares compounds with TRPC6 inh. membrane potential dye fluorescence; after compound, maximal acetylcholine stimulation. inhibition, % at 10 µM. hit rate 14% among 2,400. AID 488926;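 active means membrane potential signal drops by more than 5 SD from the mean control signal, in both duplicate plates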
# TRPC4/MOR mod: selectivity of TRPC6 modulators against mouse TRPC4. shares compounds with TRPC6 inh. HEK293 TRPC4/mu-opioid, membrane potential fluorescence. percent change from control (negative = decrease, positive = increase), % at 10 µM. hit rate 69% among 2,400;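 active means membrane potential signal moved up or down beyond 5 SD of buffer control wells, in both duplicate plates, actives on both sides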
# TRPC4 ctr inh 2: mouse TRPC4 off-target activity of TRPC6 modulators, second screen. shares compounds with TRPC6 inh. HEK293 TRPC4/mu-opioid, membrane potential dye fluorescence; stimulated with maximal-effect DAMGO. inhibition, % at 10 µM. hit rate 55% among 2,400. AID 488928;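 active means drop in membrane potential signal beyond 5 SD of the control wells in both duplicate plates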;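 further: TRPC4 counter screen for TRPC6 hits run under conditions tuned for TRPC6 not TRPC4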
# TRPC6 block conf: mouse TRPC6 inhibitor confirmation | shares compounds with TRPC6 inh | HEK293-TRPC6, membrane potential dye, ACh-evoked depolarization | inhibition, % at 10 µM | hit rate 43% among 3,300 | AID 488960;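 active means fluorescence ratio falls more than 5 SD below the full-stimulation control mean, in both duplicate runs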;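 further: integrated fluorescence ratio of peak minus minimum over baseline after agonist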
# TRPC6 act conf: mouse TRPC6 activator confirmation; shares compounds with TRPC6 inh; HEK293-TRPC6 membrane potential dye fluorescence, FDSS; activation, % at 10 µM; hit rate 11% among 2,800;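 active means ratio signal rise beyond 5 SD above unstimulated control wells' mean, seen in both duplicate runs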
# A number is an active result; . = inactive; / = not tested or not shown. This is a sample that favours compounds with a hit; in the whole collection about 2.3% have one here.
SMILES,TRPC4 block,TRPC4 act,TRPC6 inh,TRPC6 activator,TRPC4 PAM,HEK293 MPD ctr-2,HEK293 MPD ctr 2-2,TRPC4/MOR mod,TRPC4 ctr inh 2,TRPC6 block conf,TRPC6 act conf,others
CC(CCc1ccccc1)NCc1cccc2ccccc12 (centres undefined),.,.,-7.4,.,.,/,/,/,/,67%,/,TRPC4 sel inh 2=.;TRPC4 spec=32%;HEK293 MPD ctr 2-1=.;HEK293 MPD ctr-1=15%
O=C(O)CCN1C(=O)/C(=C/c2ccc(-c3nc4ccccc4s3)o2)SC1=S,.,.,.,.,.,/,/,/,/,/,/,
COc1ccc(S(=O)(=O)N2CCC(C(=O)Nc3ccc(S(=O)(=O)N4CCCC4)cc3)CC2)cc1OC,.,.,-5.42,.,.,.,.,.,.,.,.,
Cc1onc(-c2ccccc2)c1C(=O)NNC(=S)NC(=O)c1ccc(Cl)cc1Cl,.,375,-5.8,.,.,96%,.,36%,36%,.,/,
Cc1ccc2nc3n(c(=O)c2c1)CCCCC3,.,.,.,.,.,/,/,/,/,/,/,
COc1ccc(N2CCN(CC(O)COc3ccc(C)c(C)c3)CC2)cc1 (centres undefined),.,.,-6.13,.,.,.,.,.,48.5%,.,.,
C=CCn1c(SCCN2CCCC2)nc2c([nH]c3ccccc32)c1=O,.,.,-8.6,.,17,.,.,-17.5%,65.5%,53.0%,.,
CCCCSc1nc(O)c(Cc2ccccc2)c(=O)[nH]1,.,.,.,.,.,/,/,/,/,/,/,
CCOC(=O)c1cc2c(=O)n3ccccc3nc2n(Cc2ccco2)c1=NC(=O)c1ccccc1OCC,.,.,.,.,.,/,/,/,/,/,/,
N#CCc1nn(-c2ccc(F)cc2)c(N)c1C#N,.,.,.,.,.,/,/,/,/,/,/,
O=C(CC1OC(=O)c2ccccc21)Nc1ccc(Cl)c(S(=O)(=O)N2CCCCC2)c1 (centres undefined),.,.,.,.,.,/,/,/,/,/,/,
CCOCCCNC(=O)C(c1ccc(C)cc1)N(Cc1cccs1)C(=O)c1ccccc1O (centres undefined),.,.,.,.,.,/,/,/,/,/,/,
COc1ccc(C2Nc3cccc4cccc(c34)N2)cc1,.,.,-5,.,.,.,.,-16%,45%,.,.,
O=C(Cn1cc([N+](=O)[O-])cn1)Nc1ccccn1,.,.,.,.,.,/,/,/,/,/,/,
COc1ccc(-c2cn3cc([N+](=O)[O-])ccc3n2)cc1OC,.,.,-5.05,.,.,-111.0%,.,-22.0%,30.0%,.,.,
COc1ccccc1N1CCN(C(=O)c2cc(C(C)(C)C)oc2C)CC1,.,.,.,.,.,/,/,/,/,/,/,
CN(C)CCNC(=O)c1c(NC(=O)c2ccccc2)sc2c1CCCC2,.,97,-5.6,.,.,-150%,.,-24%,80%,53%,.,
CCOC(=O)C1(CCOc2ccccc2)CCN(Cc2cccc(OC)c2)CC1,.,.,.,.,.,/,/,/,/,/,/,
CCN1CCN(c2c(Cl)cccc2NC(=O)c2ccc([N+](=O)[O-])cc2)CC1,.,99,-5.9,.,.,-225%,.,-34%,63%,.,.,
COc1ccc(S(=O)(=O)N2CCCCC2)cc1NC(=O)C1COc2ccccc2O1 (centres undefined),.,.,.,.,.,/,/,/,/,/,/,
O=C(c1ccc(C(=O)N2CCCc3ccccc32)s1)N1CCCc2ccccc21,.,.,-6.6,.,.,/,/,/,/,.,/,TRPC4 sel inh 2=.;TRPC4 spec=3.9%;HEK293 MPD ctr 2-1=.;HEK293 MPD ctr-1=3.6%
Nc1nc(NCCCN2CCOCC2)nc(Nc2cccc(Cl)c2)c1[N+](=O)[O-],.,.,-5.6,.,.,.,.,-18%,86%,52%,.,
CCOC(=O)C1(CCOc2ccccc2)CCN(Cc2ccc(C(=O)OC)cc2)CC1,.,.,.,.,.,/,/,/,/,/,/,
Cc1ccc(OCC(=O)NCCC2=CCCCC2)cc1,.,.,-5,.,.,.,.,.,.,.,.,
CCCCCCc1c(O)nc(SCC(=O)O)[nH]c1=O,.,.,.,.,.,/,/,/,/,/,/,
SMILES,TRPC4 block,TRPC4 act,TRPC6 inh,TRPC6 activator,TRPC4 PAM,HEK293 MPD ctr-2,HEK293 MPD ctr 2-2,TRPC4/MOR mod,TRPC4 ctr inh 2,TRPC6 block conf,TRPC6 act conf,others
CCOc1cc(C2Nc3cccc4cccc(c34)N2)ccc1O,.,.,-5.9,.,.,-122%,.,-28%,57%,41%,.,
O=C(Nc1cccc(Cl)c1N1CCOCC1)c1ccco1,.,.,.,.,.,/,/,/,/,/,/,
COc1ccccc1CNC(=O)C1CCC(CNS(=O)(=O)c2ccccc2)CC1 (centres undefined),.,.,.,.,.,/,/,/,/,/,/,
Cn1c(=O)c2c(nc(N3CCOCC3)n2CCc2ccccc2)n(C)c1=O,.,.,.,.,.,/,/,/,/,/,/,
CNC(=O)CC1C(=O)N(c2ccc(F)cc2)C(=S)N1NC(=O)c1ccc(Cl)cc1 (centres undefined),.,.,-5.57,.,.,.,.,.,.,.,.,
CC(C)(C)OC(=O)NC(CNCc1ccccc1)Cc1ccccc1 (centres undefined),.,.,-5.3,.,.,136%,.,24%,34%,.,/,
Cc1ccc(N2CCN(S(=O)(=O)c3nnc(NC(=O)c4ccccc4)s3)CC2)cc1,.,.,.,.,.,/,/,/,/,/,/,
COc1ccc(Nc2nc(-c3ccccc3)nc3ccccc23)c(OC)c1,.,.,.,.,.,/,/,/,/,/,/,
NC1C2CN(c3nc4c(cc3F)c(=O)c(C(=O)O)cn4-c3ccc(F)cc3F)CC12 (centres undefined),.,.,-5.6,.,.,-274%,.,-46%,.,.,.,
CCN(CC1CCCO1)C(=O)c1cc(COc2cc(C)c(Cl)c(C)c2)on1 (centres undefined),.,.,.,.,.,/,/,/,/,/,/,
CC(=O)N=C1C=CC(=CN(O)C(C)(C)Cc2ccccc2)C=C1,.,.,.,.,.,/,/,/,/,/,/,
